{"source": "paper PMC6021137", "about": "(Clinical cancer research : an official journal of the …, 2013)", "key": {"[1]": {"system": "CWR22Pc cells", "assay": "Cell viability assay", "type": "cell-based", "conditions": "Homo sapiens, 72 h, read-out: GI50 (number of viable cells decreased by 50%)"}, "[2]": {"system": "CWR22Rv1 tumor xenografts (s.c.)", "assay": "Subcutaneous CWR22Rv1 xenograft tumor growth", "type": "in vivo, SCID mice", "conditions": "for suppression of s.c. tumor growth at end of treatment: oral gavage"}, "[3]": {"target": "T1, Stat5a (Homo sapiens, UniProt O60674)", "T1 sequence (O60674 whole entry)": "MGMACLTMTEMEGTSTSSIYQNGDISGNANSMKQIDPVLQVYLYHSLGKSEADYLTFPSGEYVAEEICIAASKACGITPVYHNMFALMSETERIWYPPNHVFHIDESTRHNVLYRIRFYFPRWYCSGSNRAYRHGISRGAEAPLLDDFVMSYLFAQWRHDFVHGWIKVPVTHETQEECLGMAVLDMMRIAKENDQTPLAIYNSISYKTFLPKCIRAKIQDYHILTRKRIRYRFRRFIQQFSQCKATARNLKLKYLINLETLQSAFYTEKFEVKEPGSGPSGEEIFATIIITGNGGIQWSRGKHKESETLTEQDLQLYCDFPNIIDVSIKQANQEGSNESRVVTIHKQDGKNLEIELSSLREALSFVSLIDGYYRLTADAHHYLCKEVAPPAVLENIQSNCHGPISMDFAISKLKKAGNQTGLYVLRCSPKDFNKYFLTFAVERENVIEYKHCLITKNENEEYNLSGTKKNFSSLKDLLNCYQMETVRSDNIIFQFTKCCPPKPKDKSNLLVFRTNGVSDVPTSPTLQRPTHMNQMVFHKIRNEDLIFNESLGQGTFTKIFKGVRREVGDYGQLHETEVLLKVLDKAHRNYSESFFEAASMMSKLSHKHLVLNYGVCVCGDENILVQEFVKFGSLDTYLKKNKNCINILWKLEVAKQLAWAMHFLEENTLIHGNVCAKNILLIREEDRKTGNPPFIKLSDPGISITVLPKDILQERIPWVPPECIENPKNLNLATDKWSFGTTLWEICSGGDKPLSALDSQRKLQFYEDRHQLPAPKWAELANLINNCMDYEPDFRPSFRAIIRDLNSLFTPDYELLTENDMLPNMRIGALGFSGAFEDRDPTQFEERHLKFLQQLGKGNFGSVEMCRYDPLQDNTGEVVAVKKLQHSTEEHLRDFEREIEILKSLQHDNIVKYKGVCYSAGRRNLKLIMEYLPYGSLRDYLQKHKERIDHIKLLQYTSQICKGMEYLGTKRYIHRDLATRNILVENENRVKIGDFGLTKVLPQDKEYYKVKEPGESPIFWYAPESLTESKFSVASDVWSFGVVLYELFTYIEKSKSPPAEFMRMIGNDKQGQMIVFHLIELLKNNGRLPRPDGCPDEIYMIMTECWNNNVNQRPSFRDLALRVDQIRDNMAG", "assay": "Stat5a phosphorylation, immunoprecipitation/immunoblotting, CWR22Rv1 cells", "type": "cell-based", "conditions": "read-out: IC50, inhibition of constitutive activation of Stat5a; exponentially growing CWR22Rv1 cells"}, "[4]": {"system": "CWR22Pc cells", "assay": "Caspase-3 activation assay", "type": "cell-based, human", "conditions": "800 nM, 48 h"}, "[5]": {"system": "Stat5a/b dimerization", "assay": "Stat5a/b dimerization by co-immunoprecipitation in PC-3 cells", "type": "cell-based, human", "conditions": "2 h pre-treatment, 10 nM hPrl"}, "[6]": {"system": "CWR22Rv1 cells", "assay": "Caspase-3 activation assay", "type": "cell-based, human", "conditions": "800 nM, 72 h"}, "[7]": {"system": "PC-3", "assay": "Cell viability assay", "type": "cell-based", "conditions": "Homo sapiens, PC-3, 72 h"}, "[8]": {"system": "CWR22Rv1 tumor xenografts (orthotopic)", "assay": "Orthotopic CWR22Rv1 xenograft tumor growth", "type": "in vivo, SCID mice", "conditions": "oral gavage", "outline": "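Luciferase-tagged CWR22Rv1 cells were implanted orthotopically into the prostates of male CB-17 SCID mice. Mice received test compound at 10 or 30 mg/kg, or vehicle (0.1% Tween 80/0.5% methylcellulose), daily by oral gavage. […]. Growth suppression was assessed at end of treatment versus vehicle.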"}, "[9]": {"system": "Stat5a/b nuclear translocation", "assay": "Nuclear translocation of Stat5a/b, immunofluorescence in PC-3 cells", "type": "cell-based, human", "conditions": "200 nM AZD1480 for 2 h, 10 nM hPrl 20 min"}, "[10]": {"target": "T2, Stat5b (Homo sapiens, UniProt O60674)", "T2 sequence (O60674 whole entry)": "as above", "assay": "Stat5b phosphorylation, immunoprecipitation/immunoblotting, CWR22Pc cells", "type": "cell-based"}, "[11]": {"system": "CWR22Pc cells", "assay": "Cell cycle analysis", "type": "cell-based, human", "conditions": "CWR22Pc, 24, 48 and 72 h"}, "[12]": {"target": "T2, Stat5b", "assay": "Stat5b phosphorylation, immunoprecipitation/immunoblotting, CWR22Rv1 cells", "type": "cell-based"}, "[13]": {"system": "DU145", "assay": "Cell viability assay", "type": "cell-based", "conditions": "Homo sapiens, DU-145, 72 h"}, "[14]": {"system": "normal prostate epithelial cells (RC165N)", "assay": "Cell viability assay", "type": "cell-based", "conditions": "Homo sapiens, 72 h"}, "[15]": {"system": "CWR22Pc xenograft tumors", "assay": "CWR22Pc xenograft tumor growth", "type": "in vivo"}, "[16]": {"system": "clinical prostate cancers ex vivo in organ explant cultures", "assay": "Ex vivo organ explant cultures of clinical PCs", "type": "cell-based, human"}, "[17]": {"system": "CWR22Rv1 cells", "assay": "Cell viability assay", "type": "cell-based", "conditions": "Homo sapiens, CWR22Rv1, 72 h, read-out: GI50 (number of viable cells decreased by 50%)"}, "[18]": {"target": "T1, Stat5a", "assay": "Stat5a phosphorylation, immunoprecipitation/immunoblotting, CWR22Pc cells", "type": "cell-based", "conditions": "read-out: IC50, inhibition of constitutive activation of Stat5a; exponentially growing CWR22Pc cells"}, "[19]": {"conditions": "tumors harvested at end of treatment"}}, "note": "Where “and” joins values, the source holds several entries; their conditions need not be identical. Identical values can stand only once.", "data": [{"smiles": "Cc1cc(Nc2nc(N[C@@H](C)c3ncc(F)cn3)ncc2Cl)n[nH]1", "note": "[AZD1480, 5-Chloro-N(2)-[(1S)-1-(5-fluoropyrimidin-2-yl)ethyl]-N(4)-(5-methyl-1H-pyrazol-3-yl)pyrimidine-2,4-diamine]", "values": [{"measurement": "GI50", "setting": "[1]", "value": 482, "unit": "nM"}, {"measurement": "suppression of s.c. tumor growth at end of treatment", "setting": "[2]; 10 mg/kg daily", "value": 52, "unit": "%"}, {"measurement": "suppression of s.c. tumor growth at end of treatment", "setting": "[2]; 30 mg/kg daily", "value": 72, "unit": "%"}, {"measurement": "Stat5a/b phosphorylation in s.c. xenograft tumor lysates", "setting": "[2]; 2 h following 30 mg/kg", "value": "significant inhibition of Stat5a/b phosphorylation"}, {"measurement": "decrease in nuclear Stat5a/b in tumor tissues relative to control (IHC)", "setting": "[2]; tumors harvested after 11 days of drug treatment", "value": 70, "unit": "%"}, {"measurement": "IC50", "setting": "[3]", "value": 16, "unit": "nM"}, {"measurement": "increase in caspase-3 activation", "setting": "[4]", "value": 150, "unit": "%"}, {"measurement": "hPrl-induced Stat5a/b dimerization", "setting": "[5]", "value": "potently inhibited"}, {"measurement": "increase in caspase-3 activation", "setting": "[6]", "value": 200, "unit": "%"}, {"measurement": "GI50", "setting": "[7]", "value": 1760, "unit": "nM"}, {"measurement": "suppression of orthotopic tumor growth", "setting": "[8]; 10 mg/kg daily", "value": 6, "unit": "%"}, {"measurement": "suppression of orthotopic tumor growth", "setting": "[8]; 30 mg/kg daily", "value": 54, "unit": "%"}, {"measurement": "ligand-induced nuclear translocation of Stat5a/b", "setting": "[9]", "value": "no ligand-induced nuclear immunostaining of Stat5a/b"}, {"measurement": "IC50", "setting": "[10]; read-out: IC50 for Prl-induced Stat5b phosphorylation, serum-starved CWR22Pc cells, 10 nM hPrl", "value": 70, "unit": "nM"}, {"measurement": "IC50", "setting": "[10]; read-out: IC50 for Stat5b phosphorylation (constitutive), exponentially growing CWR22Pc cells", "value": 65, "unit": "nM"}, {"measurement": "cell cycle distribution: G1, G2-M and dead cells (sub G1)", "setting": "[11]", "value": "fraction of dead cells (sub G1) was increased at all time points"}, {"measurement": "IC50", "setting": "[12]; read-out: IC50 for Prl-induced Stat5b phosphorylation, serum-starved CWR22Rv1 cells, 10 nM hPrl", "value": 48, "unit": "nM"}, {"measurement": "IC50", "setting": "[12]; read-out: IC50 for Stat5b phosphorylation (constitutive), exponentially growing CWR22Rv1 cells", "value": 65, "unit": "nM"}, {"measurement": "GI50", "setting": "[13]", "value": 3520, "unit": "nM"}, {"measurement": "GI50", "setting": "[14]", "value": 2080, "unit": "nM"}, {"measurement": "inhibition of primary CWR22Pc tumor growth (TW 1)", "setting": "[15]; 30 mg/kg daily oral, 21 days from day 12", "value": 73, "unit": "%"}, {"measurement": "emergence of CR CWR22Pc tumors (TW 2)", "setting": "[15]; 30 mg/kg daily oral, from day 13 after androgen deprivation", "value": "significantly blocked"}, {"measurement": "growth of established CR CWR22Pc tumors (TW 3)", "setting": "[15]; 30 mg/kg daily oral, from day 23 after androgen deprivation", "value": "significantly blocked"}, {"measurement": "overall survival of tumor-bearing mice", "setting": "[15]; TWs 2 and 3, vs docetaxel-treated mice", "value": "better overall survival"}, {"measurement": "levels of full-length AR, AR splice variants and tissue PSA in tumor lysates", "setting": "[15]; immunoblotting, TWs 1, 2 and 3", "value": "did not affect"}, {"measurement": "nuclear Stat5a/b levels in CWR22Pc tumors (IHC)", "setting": "[15]; [19]", "value": "decreased nuclear Stat5a/b levels in all TWs significantly"}, {"measurement": "fraction of viable tumor cells in CWR22Pc tumors", "setting": "[15]; tumors harvested at end of treatment, all TWs", "value": "reduced the fraction of viable tumor cells in all TWs"}, {"measurement": "nuclear Stat5a/b levels in explants", "setting": "[16]; 9 responsive PCs, both AZD1480 treatment groups", "value": "significantly decreased"}, {"measurement": "clinical PCs not responding (non-responders)", "setting": "[16]; 7 days culture", "value": "3 of the 12 and 3"}, {"measurement": "clinical PCs responding by loss of viable epithelium (responders)", "setting": "[16]; 7 days culture", "value": "Nine of 12"}, {"measurement": "concentration from which extensive loss of viable epithelium starts", "setting": "[16]; responders, 7 days culture", "value": 25, "unit": "µM"}, {"measurement": "GI50", "setting": "[17]", "value": 438, "unit": "nM"}, {"measurement": "IC50", "setting": "[18]", "value": 7, "unit": "nM"}]}, {"smiles": "CC(O)(CS(=O)(=O)c1ccc(F)cc1)C(=O)Nc1ccc(C#N)c(C(F)(F)F)c1", "note": "(stereo not drawn) [bicalutamide, reference compound]", "values": [{"measurement": "suppression of primary CWR22Pc tumor growth (TW 1)", "setting": "[15]; 50 mg/kg daily oral, 21 days from day 12", "value": 30, "unit": "%"}, {"measurement": "nuclear Stat5a/b levels in CWR22Pc tumors (IHC)", "setting": "[15]; [19]", "value": "no effect"}]}, {"smiles": "CC(=O)O[C@@]12CO[C@@H]1C[C@H](O)[C@@]1(C)C(=O)[C@H](O)C3=C(C)[C@@H](OC(=O)[C@H](O)[C@@H](NC(=O)OC(C)(C)C)c4ccccc4)C[C@@](O)([C@@H](OC(=O)c4ccccc4)[C@H]21)C3(C)C", "note": "[docetaxel, reference compound]", "values": [{"measurement": "nuclear Stat5a/b levels in CWR22Pc tumors (IHC)", "setting": "[15]; [19]", "value": "no effect"}]}]}
